Published values pooled from the literature.
Each line is one published result; the experiments were not run side by side.
CDK3 with cyclin E: Cyclin-dependent kinase 3, with cyclin E (CDK3, Homo sapiens, UniProt Q00526)
CDK3: Cyclin-dependent kinase 3 (CDK3, Homo sapiens, UniProt Q00526)
CDK3 with cyclin E1: Cyclin-dependent kinase 3, with cyclin E1 (CDK3, Homo sapiens, UniProt Q00526)
CDK3 with cyclin E2: Cyclin-dependent kinase 3, with cyclin E2 (CDK3, Homo sapiens, UniProt Q00526)

Structure (SMILES) | target | test | setting | endpoint | value
CCN(CC)CCNC(=O)c1c(C)[nH]c(/C=C2\C(=O)Nc3ccc(F)cc32)c1C | CDK3 with cyclin E | enzyme activity, inhibitor | 0.3 µM | inhibition | 1%
Cc1cc(NC(=O)c2cccc3cc(-c4cccc5[nH]nc(N)c45)ccc23)ccc1F | CDK3 with cyclin E | enzyme activity, inhibitor | 0.1 µM | activity vs control | 96%
COc1cc(-c2cn(C3CCc4c(F)cccc4N(CC(F)(F)F)C3=O)nn2)ccc1-n1cnc(C)c1 (centres unmarked) | CDK3 | cell-free assay, competition with immobilised ligand | 1 µM | remaining binding | 100%
Cc1ccc(-n2nc(C(C)(C)C)cc2NC(=O)Nc2ccc(OCCN3CCOCC3)c3ccccc23)cc1 | CDK3 with cyclin E | enzyme activity, inhibitor | 10 µM | inhibition | -10%
Cc1cnc(NC2CCOCC2)nc1-n1cnc(C(=O)NC(CN)c2cc(F)cc(Cl)c2)c1 (centres unmarked) | CDK3 with cyclin E | enzyme activity, inhibitor, radiometric | 1 µM | remaining activity | 5%
N#CCCc1ccc2c(c1)-c1[nH]c3ccc([N+](=O)[O-])cc3c1CC(=O)N2 | CDK3 with cyclin E | cell-free assay | 0.5 µM | remaining signal | 39.7%
CCCS(=O)(=O)Nc1ccc(F)c(C(=O)c2c[nH]c3ncc(-c4ccc(Cl)cc4)cc23)c1F | CDK3 with cyclin E | enzyme activity, inhibitor | 1 µM | inhibition | < 10%
Cc1nccc(COC(=O)N2C[C@@H]3[C@@H](CNC(=O)c4ccc5[nH]nnc5c4)[C@@H]3C2)n1 | CDK3 | cell-free assay, competition with immobilised ligand | 1 µM | remaining binding | 97%
O=C(CSc1nc2nccnc2c(=O)n1CCc1ccccc1)Nc1nccs1 | CDK3 with cyclin E1 | enzyme activity, inhibitor | 10 µM | inhibition | -19%
Oc1cccc(-c2nc(N3CCOCC3)c3oc4ncccc4c3n2)c1 | CDK3 with cyclin E | cell-free assay | 0.5 µM | remaining signal | 93.9%
O=C(Nc1cnn(-c2csc(C(=O)NC3COC3)c2)c1)Nc1c(F)cccc1Cl | CDK3 with cyclin E2 | enzyme activity, inhibitor | 5 µM | remaining activity | 109%
CS(=O)(=O)NCC[C@H](NC(=O)c1cncc2c1cnn2-c1ccc(F)cc1)c1ccnc(S(C)(=O)=O)c1 | CDK3 | cell-free assay, competition with immobilised ligand | 1 µM | remaining binding | 100%
Cc1sc(C(=O)NC2COC2)cc1-n1cc(NC(=O)Nc2c(F)cccc2Cl)cn1 | CDK3 with cyclin E | enzyme activity, inhibitor | 10 µM | remaining activity | 91.2%
Cc1cc(-n2nc(Cc3cc(F)cc(C(F)(F)F)c3)nc2C)ccc1C(N)=O | CDK3 | cell-free assay, competition with immobilised ligand | 1 µM | remaining binding | 100%
CC(C)(C)c1nc2c(s1)c1nc(N)ncc1c1ccc(NS(=O)(=O)c3c(F)cccc3F)c(F)c12 | CDK3 with cyclin E1 | enzyme activity, inhibitor, radiometric | 1 µM | remaining activity | 98%
CN1CC(Oc2cnc(C#N)cc2-c2ccn3nc(NC(=O)C4CC4)cc3c2)C1 | CDK3 with cyclin E | enzyme activity, inhibitor | 1 µM | inhibition | 4%
Cc1nc(C2CCN(C(=O)c3ccc(OC(F)(F)F)cc3N)CC2)c2ncc(N3CCN(C)CC3)cc2n1 | CDK3 | cell-free assay, competition with immobilised ligand | 1 µM | remaining binding | 100%
Cc1ccc(Nc2nccc(N(C)c3ccc4c(C)n(C)nc4c3)n2)cc1S(N)(=O)=O | CDK3 with cyclin E | enzyme activity, inhibitor | 10 µM | inhibition | 8%
O=C(Nc1cnn(-c2csc(C(=O)NC3COC3)c2)c1)Nc1ccccc1Cl | CDK3 with cyclin E2 | enzyme activity, inhibitor | 5 µM | remaining activity | 95.8%
CN(C)c1ncnc(-c2ccc3nc(Nc4cc(CN5CCN(C(=O)CC(F)(F)F)CC5)ccn4)[nH]c3c2)c1Cl | CDK3 | cell-free assay, competition with immobilised ligand | 1 µM | remaining binding | 86%
CNC(=O)c1cc(Oc2ccc(NC(=O)Nc3ccc(Cl)c(C(F)(F)F)c3)cc2)ccn1 | CDK3 with cyclin E | enzyme activity, inhibitor | 10 µM | inhibition | 0%
CN(C)CC#Cc1ccc(OCCCc2sc(N3CCc4cccc(C(=O)Nc5nc6ccccc6s5)c4C3)nc2C(=O)O)c(F)c1 | CDK3 | cell-free assay, competition with immobilised ligand | 1 µM | remaining binding | 68%
Cc1ccc(C(=O)NCc2ccsc2)cc1C#Cc1cn(C(C)C)c2ncnc(N)c12 | CDK3 with cyclin E | enzyme activity, inhibitor | 1 µM | activity vs control | 98%
